Measured values as given in ChEMBL document CHEMBL1140960, “Synthesis of amide and urea derivatives of benzothiazole as Raf-1 inhibitor” (2008).
In brackets after ≈: the same amount, converted by molar mass. Activity calls are given as the source filed them. No cut-off for these calls is given here.

Columns and labels:
SK-HEP1 = assay: Antiproliferative activity against human SKHEP1 cells by SRB assay; assay type: functional
Summary of the method: (§1)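 Cells from exponential-phase cultures were trypsinized, counted and plated. Fixation used cold 10% TCA for 1 h at 4 °C, then water washes. Staining was 0.1% SRB in 1% acetic acid for at least 15 min, followed by 1% acetic acid rinses. Dye was solubilized in 10 mM unbuffered Tris base and absorbance read at 540 nm.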

MDA-MB-231 = assay: Antiproliferative activity against human MDA-MB-231 cells by SRB assay; assay type: functional
Summary of the method: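 Trypsinized exponential-phase cells were plated at densities chosen for exponential growth over a 5-day assay. Cells were fixed with cold 10% TCA for 1 h at 4 °C, water-washed, stained at least 15 min with 0.1% SRB in 1% acetic acid, and rinsed with 1% acetic acid. Bound dye was solubilized in 10 mM unbuffered Tris base and OD read at 540 nm.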

NUGC-3 = assay: Antiproliferative activity against human NUGC3 cells by SRB assay; assay type: functional; summary of the method: as §1
[1] = molecular target: RAF proto-oncogene serine/threonine-protein kinase (Homo sapiens) (UniProt P04049); assay: Inhibition of Raf1 at 50 uM by liquid scintillation counting
Sequence of RAF proto-oncogene serine/threonine-protein kinase (Homo sapiens) (P04049 whole entry): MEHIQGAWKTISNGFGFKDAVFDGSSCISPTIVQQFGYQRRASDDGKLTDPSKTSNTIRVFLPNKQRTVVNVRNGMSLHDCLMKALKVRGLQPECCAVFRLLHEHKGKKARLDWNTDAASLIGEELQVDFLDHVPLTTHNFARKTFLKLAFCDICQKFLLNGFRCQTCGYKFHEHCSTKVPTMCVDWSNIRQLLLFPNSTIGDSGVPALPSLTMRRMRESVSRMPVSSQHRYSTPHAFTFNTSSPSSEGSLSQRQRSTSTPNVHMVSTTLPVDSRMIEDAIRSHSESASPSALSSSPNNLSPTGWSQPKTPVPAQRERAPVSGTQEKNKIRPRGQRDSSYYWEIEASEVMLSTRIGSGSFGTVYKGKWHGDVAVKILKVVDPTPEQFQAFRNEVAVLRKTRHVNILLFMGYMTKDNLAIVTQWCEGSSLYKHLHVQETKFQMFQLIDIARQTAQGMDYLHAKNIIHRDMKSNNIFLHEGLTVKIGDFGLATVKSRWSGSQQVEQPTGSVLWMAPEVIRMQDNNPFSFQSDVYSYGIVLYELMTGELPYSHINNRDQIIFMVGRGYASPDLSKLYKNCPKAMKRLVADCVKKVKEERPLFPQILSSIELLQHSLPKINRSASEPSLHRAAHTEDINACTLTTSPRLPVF
Summary of the method: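 Raf-1 and its substrate MEK were diluted together in buffer (20 mM MOPS pH 7.2, 25 mM β-glycerol phosphate, 5 mM EGTA, 1 mM orthovanadate, 1 mM DTT), with compound in 1% final DMSO. Reaction was started with [γ-33P]ATP (1000–3000 dpm/pmol) and run at 32 °C, usually 22 min. Samples went to phosphocellulose mats, were washed with 1% phosphoric acid and counted by scintillation; % inhibition is the mean of three experiments.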

| Structure (SMILES) | GI50 (SK-HEP1) [µg/mL] | GI50 (MDA-MB-231) [µg/mL] | inhibition [1] [%] | Activity [1] | GI50 (NUGC-3) [µg/mL] |
| --- | --- | --- | --- | --- | --- |
| COc1ccc(C(=O)Nc2nc3cc(C)cc(C)c3s2)cc1 | > 10 | 1.03 (≈ 3.3 µM) |  |  | > 10 |
| COc1ccc2sc(NC(=O)c3ccc(C#N)cc3)nc2c1 | > 10 | > 10 |  |  | > 10 |
| Cc1ccccc1NC(=O)Nc1nc2ccc(F)cc2s1 | > 10 | > 10 |  |  | > 10 |
| O=C(Nc1nc2ccc(C(F)(F)F)cc2s1)c1ccc([N+](=O)[O-])cc1 | > 10 | > 10 |  |  | > 10 |
| COc1cccc2sc(NC(=O)c3ccc([N+](=O)[O-])cc3)nc12 | > 10 | > 10 |  |  | > 10 |
| Cc1ccc(C(=O)Nc2nc3cc(C)cc(C)c3s2)cc1 | 2.17 (≈ 7.32 µM) | 0.44 (≈ 1.48 µM) |  |  | 2.37 (≈ 8 µM) |
| Cc1ccc2nc(NC(=O)Nc3cccc([N+](=O)[O-])c3)sc2c1 | > 10 | > 10 |  |  | > 10 |
| COc1ccc(C(=O)Nc2nc3c(OC)cccc3s2)cc1 | 2.11 (≈ 6.71 µM) | 1.25 (≈ 3.98 µM) | 7.8 |  | 3.46 (≈ 11 µM) |
| Cc1cc(C)c2sc(NC(=O)c3ccc(C#N)cc3)nc2c1 | 1.18 (≈ 3.84 µM) | 0.48 (≈ 1.56 µM) |  | inactive | 0.62 (≈ 2.02 µM) |
| O=C(Nc1nc2ccc(F)cc2s1)Nc1ccccc1F | > 10 | > 10 |  |  | > 10 |
| COc1cccc2sc(NC(=O)c3ccc(C#N)cc3)nc12 | > 10 | > 10 |  |  | > 10 |
| Cc1cc(C)c2sc(NC(=O)c3ccc(C(F)(F)F)cc3)nc2c1 | 1.36 (≈ 3.88 µM) | 0.45 (≈ 1.28 µM) |  | inactive | 1.4 (≈ 4 µM) |

More lines, main results first:

| GI50 (SK-HEP1) [µg/mL] | GI50 (MDA-MB-231) [µg/mL] | inhibition [1] [%] | Activity [1] | Structure (SMILES) | GI50 (NUGC-3) [µg/mL] |
| --- | --- | --- | --- | --- | --- |
| 2.01 (≈ 6.74 µM) | 0.86 (≈ 2.88 µM) | 37 |  | COc1cccc2sc(NC(=O)c3ccc(C)cc3)nc12 | > 10 |
| 2.21 (≈ 6.34 µM) | 0.82 (≈ 2.35 µM) |  | inactive | O=C(Nc1cccc([N+](=O)[O-])c1)Nc1nc2ccc(Cl)cc2s1 | 1.03 (≈ 2.95 µM) |
| > 10 | > 10 |  |  | COc1ccc2nc(NC(=O)c3ccc(C)cc3)sc2c1 | > 10 |
| > 10 | > 10 |  |  | O=C(Nc1ccccc1)Nc1nc2ccc(F)cc2s1 | > 10 |
| 2.1 (≈ 5.72 µM) | 1.89 (≈ 5.15 µM) |  |  | O=C(Nc1nc2ccc([N+](=O)[O-])cc2s1)c1ccc(C(F)(F)F)cc1 | 1.65 (≈ 4.49 µM) |
| > 10 | > 10 |  |  | COc1ccc2sc(NC(=O)c3ccc(C(F)(F)F)cc3)nc2c1 | > 10 |
| > 10 | > 10 |  |  | COc1ccc2sc(NC(=O)c3ccc(C)cc3)nc2c1 | > 10 |
| 0.07 (≈ 0.129 µM) | 0.39 (≈ 0.718 µM) |  |  | COc1cccc2c1C(=O)c1c(O)c3c(c(O)c1C2=O)C[C@@](O)(C(=O)CO)C[C@@H]3O[C@H]1C[C@H](N)[C@H](O)[C@H](C)O1 [DOXORUBICIN] | 0.11 (≈ 0.202 µM) |
| > 10 | > 10 |  |  | COc1ccc2sc(NC(=O)c3ccc([N+](=O)[O-])cc3)nc2c1 | > 10 |
| > 10 | > 10 |  |  | COc1ccc(C(=O)Nc2nc3cc(OC)ccc3s2)cc1 | > 10 |
| > 10 | > 10 |  |  | COc1ccc(NC(=O)Nc2nc3ccc(F)cc3s2)cc1 | > 10 |
| 0.18 (≈ 0.578 µM) | 0.1 (≈ 0.321 µM) | 14.9 |  | Cc1cc2nc(NC(=O)Nc3ccccc3C)sc2cc1C | 0.18 (≈ 0.578 µM) |
| 1.74 (≈ 5.32 µM) | 0.29 (≈ 0.886 µM) |  | inactive | Cc1cc(C)c2sc(NC(=O)c3ccc([N+](=O)[O-])cc3)nc2c1 | 1.32 (≈ 4.03 µM) |
| > 10 | > 10 |  |  | COc1cccc2sc(NC(=O)c3ccc(C(F)(F)F)cc3)nc12 | > 10 |
| 1.96 (≈ 5.9 µM) | 0.89 (≈ 2.68 µM) | 7.9 |  | O=C(Nc1cccc([N+](=O)[O-])c1)Nc1nc2ccc(F)cc2s1 | 0.83 (≈ 2.5 µM) |
